Published values of several laboratories.

`C=CC(=O)N1CC2CC(n3nc(-c4ccc(C(=O)Nc5ccccn5)cc4)c4c(N)ncnc43)CC2C1` (centres unmarked) gave a Tmax of 15 min (SCID mouse, plasma; oral, 1 mg/kg).
The Tmax of `CS(=O)(=O)CCNCc1ccc(-c2ccc3ncnc(Nc4ccc(OCc5cccc(F)c5)c(Cl)c4)c3c2)o1` is reported as 120 min (nude mouse, plasma; oral, 100 mg/kg, single dose).
With `C[C@H]1O[C@@H](O[C@H]2[C@@H](O)C[C@H](O[C@H]3[C@@H](O)C[C@H](O[C@H]4CC[C@@]5(C)[C@H](CC[C@@H]6[C@@H]5C[C@@H](O)[C@]5(C)[C@@H](C7=CC(=O)OC7)CC[C@]65O)C4)O[C@@H]3C)O[C@@H]2C)C[C@H](O)[C@@H]1O` the efflux ratio was 6.6 (Caco-2; 5 µM, 1 h).
`COc1ccc(C(O)COc2ccc(-c3csc(-c4ccc(OCC(O)c5ccc(OC)c(OC)c5)cc4)n3)cc2)cc1OC` (centres unmarked) has a Tmax of 60 min (C57BL/6 mouse, plasma; oral, 30 mg/kg).
The bioavailability of `CC(C)(O)c1cn(-c2ccc(-c3cccc(S(C)(=O)=O)c3)cc2)c(C(C)(C)c2ccccc2Cl)n1` is reported as 73% (male cynomolgus monkey, plasma; oral, 3 mg/kg, single dose).
For `CC(C)(C)c1ccc(O)c(CN(Cc2cc(C(C)(C)C)ccc2O)C2CCC(NC(N)=O)CC2)c1` (centres unmarked), the Tmax was 30 min (male C57BL/6 mouse, brain; intraperitoneal, 5 mg/kg, single dose).
`CCc1nc2c(C)cc(N3CCN(CC(=O)N4CC(O)C4)CC3)cn2c1N(C)c1nc(-c2ccc(F)cc2)c(C#N)s1` has a Cmax of 9.37 ng/mL (human, plasma; intravenous, 0.1 mg, single dose, fasted, healthy volunteers).
With `CC=Cc1ccc(O)c(OC)c1` the Tmax was 5 min (mouse, brain; intranasal, 100 mg/kg).
`COc1cc(C(=O)NC2CCN(C)CC2)c(F)cc1Nc1ncc(C(F)(F)F)c(Oc2cccc3c2C(=O)N(C)C3)n1` has a Cmax of 4.54 µM (human, plasma; oral, 300 mg, single dose, patients).
For `CC(C)n1cc(C#N)c2cc(-n3cc(C(=O)O)cn3)ccc21`, the Cmax was 313 ng/mL (human, plasma; oral, 10 mg, single dose, fasted, healthy volunteers).
`Nc1cc(N2CCCCC2)nc(N)[n+]1[O-]` has an efflux ratio of 1.72 (Caco-2; 10 µM, 2 h, pH 7.4).
`Cn1cc(-c2ccc(S(=O)(=O)[C@@H]3C[C@@H](C(=O)NC4(C#N)CC4)N(C(=O)C4(C(F)(F)F)CC4)C3)c(C(F)(F)F)c2)cn1` has a Cmax of 1300 ng/mL (human, plasma; oral, 600 mg, single dose, fasted, healthy volunteers).
The Cmax of `CO[C@H]1CC[C@H](N2C(=O)CNc3ncc(-c4ccc(C(C)(C)O)nc4)nc32)CC1` is reported as 293 ng/mL (human, plasma; oral, 30 mg, multiple doses, patients).
With `CC(C)(O)c1cn(-c2ccc(-c3cc(F)c(CO)c(S(C)(=O)=O)c3)cc2F)c(C(C)(C)c2c(Cl)cccc2Cl)n1` the Vd was 2.9 L/kg (male cynomolgus monkey, plasma; intravenous, 1 mg/kg, single dose).
